# Screens (PubChem BioAssay)
# CHOP inh = CHOP inhibition in unfolded protein response. CHO-K1 CHOP-promoter luciferase, tunicamycin-induced, 15-18 h. inhibition, % at 10 µM. hit rate 3.8% among 220,000;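 active = compounds that reduced the stress-induced luciferase reporter signal by more than about 70% of percent inhibition, limit read from the data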;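 also: 0% = tunicamycin plus vehicle and 100% = wells without tunicamycin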
# UPR XBP1 act = adaptive UPR (XBP1) activation; CHO-XBP1 luciferase reporter, IRE1-XBP1 UPR activation, luminescence; percent of tunicamycin response, DMSO as zero; hit rate 0.33% among 330,000; activation, % at 20 µM;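 active = versus positive control, 20 µM dose yields 30% or more activation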;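 also: 100% = tunicamycin at 10 µg/mL and 0% = DMSO only wells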
#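 Material: CHO-XBP1 cells stably carrying IRE1-XBP1-driven luciferase reporter / Amount: 1000 cells per well / Compound: 20 µM, 1% DMSO / Times: 6 h treatment, 37 °C / Detection: luciferase luminescence / Measure: % activation of reporter signal versus tunicamycin and DMSO controls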
# UPR CHOP act = activators of apoptotic arm of unfolded protein response (CHOP). CHO-CHOP luciferase reporter, UPR activation, luminescence; percent of tunicamycin response over DMSO baseline. activation, % at 10 µM. hit rate 0.34% among 330,000. AID 449763;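 active = at 10 µM dose, activation of 40% or more, normalized to positive control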;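 also: 100% = tunicamycin at 10 µg/mL and 0% = DMSO alone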
#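 Test system: CHO CHOP reporter cells. Input: 500 CHO-CHOP cells per well. Medium: F12 with 10% FBS. Technique: luciferase luminescence. Measure: percent activation relative to tunicamycin control. Dosing: 10 µM compound, 0.5% DMSO. Timing: 16-18 h cell attachment, then 6 h compound exposure, 37 °C.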
# VLA-4 inh = inhibition in a human VLA-4 binding assay; P13612; VLA-4 expressing cells, ligand binding flow cytometry; inhibition, % (about 7 µM as worked out from the volumes in the protocol); hit rate 0.2% among 330,000; AID 2557; in the data active = inhibition above about 50%
# B2AR ag = agonists of human beta-2 adrenergic receptor inducing internalization. Am2.2-beta2AR cells, FAP receptor internalization, flow cytometry. P07550. hit rate 0.43% among 340,000. response, % (concentration not given with the values);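 active = response above a set limit, near 3 SD of response in nonfluorescent compounds, cut at about 42% in these data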
# Target sequence (P07550 whole entry, looked up): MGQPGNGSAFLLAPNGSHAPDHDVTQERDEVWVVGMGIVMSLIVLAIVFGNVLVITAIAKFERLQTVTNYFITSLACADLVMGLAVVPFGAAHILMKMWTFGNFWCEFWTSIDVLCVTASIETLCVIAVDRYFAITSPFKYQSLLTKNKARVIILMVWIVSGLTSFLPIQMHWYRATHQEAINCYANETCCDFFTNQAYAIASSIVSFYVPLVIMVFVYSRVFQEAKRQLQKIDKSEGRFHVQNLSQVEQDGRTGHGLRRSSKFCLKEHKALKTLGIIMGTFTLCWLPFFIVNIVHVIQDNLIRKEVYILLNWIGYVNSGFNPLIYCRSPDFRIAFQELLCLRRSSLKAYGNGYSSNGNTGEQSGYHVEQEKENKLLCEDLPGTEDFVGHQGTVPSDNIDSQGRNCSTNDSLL
# CHOP UPR conf = apoptotic UPR (CHOP) activation, confirmed; activation, % at 10 µM; shares compounds with UPR CHOP act; hit rate 64% among 1,000; CHO-CHOP cells, CHOP-luciferase reporter luminescence; percent of tunicamycin response, DMSO as zero; in the data active = activation above about 33%;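 also: 0% = DMSO wells and 100% = tunicamycin 10 µg/mL wells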
# The depositor's hits bear a star; x = not tested or not shown. The entries come from a sample that favours hits as a whole.
SMILES,CHOP inh,UPR XBP1 act,UPR CHOP act,VLA-4 inh,B2AR ag,CHOP UPR conf
O=S(=O)(NCC(c1ccccc1)N1CCC(O)CC1)c1ccc(Cl)cc1 (stereo not drawn),x,-2.3,-0.5,5.0,0.7,x
O=C(Nc1ccc(S(=O)(=O)N2CCCC2)cc1)c1ccc([N+](=O)[O-])o1,x,-3.3,46.9*,-5.7,34.5,91.1*
O=C(N/N=C(\c1ccccc1)c1ccccn1)c1cccc([N+](=O)[O-])c1,47.8,1.6,136.0*,35.4,7.7,319.0*
Oc1ccc(-c2csc(Nc3ccccn3)n2)cc1O,x,8.9,167.7*,6.8,9.3,130.3*
Cc1c(C(=O)c2no[n+]([O-])c2C(=O)c2cnn(C)c2C)cnn1C,4.4,-7.3,55.0*,6.0,9.7,91.2*
O=C(NC1CCCC1)C(c1ccc(Cl)cc1)N(Cc1ccc(F)cc1)C(=O)CCl (stereo not drawn),46.5,8.1,112.6*,1.2,8.1,87.7*
CCOC(=O)c1ccc2c(c1)nc(SCC(=O)c1ccco1)n2CC,27.9,-1.0,4.5,-8.4,-1.7,x
Cc1cnnn1-c1ccc(C(=O)CCl)cc1,91.6*,-7.2,131.8*,-18.4,12.5,-9.3
Cc1nc(NCc2ccco2)c2c(C)c(C)sc2n1,-38.2,-2.1,40.6*,0.2,3.2,14.5
Cc1cc(SCC(=O)N2CCN(C(=O)c3ccco3)CC2)c(C)cc1Br,x,-3.2,4.6,-14.3,-18.6,x
CC(C)(CNC(=O)Cc1ccc(NS(=O)(=O)c2cccc(C(F)(F)F)c2)cc1)N1CCOCC1,x,-1.9,-0.8,-6.3,-0.7,x
O=[n+]1c2c(n([O-])c3cc(F)c(N4CCCC4)cc31)CCC2,x,23.6,40.8*,4.8,1.6,-0.7
COc1ccccc1C(=O)NNC(=O)CCC(=O)NCc1ccccc1,x,-3.3,0.5,22.7,4.0,x
NC(=O)N/N=C/c1ccccc1OC(=O)c1cc2ccccc2oc1=O,x,1.0,8.0,17.5,-5.2,x
O=c1c2ccccc2nc(-c2ccco2)n1Cc1ccccc1,47.2,1.8,6.2,-1.0,-16.5,x
COc1ccc(C(c2c(C)[nH]n(C(N)=S)c2=O)C(C#N)C#N)cc1 (stereo not drawn),-59.0,1.7,61.8*,21.7,7.6,55.6*
CCc1nnc(NC(=O)c2nc(S(=O)(=O)Cc3ccc(C)cc3)ncc2Cl)s1,x,-7.2,51.1*,0.5,28.6,38.3*
Cc1cc(C(=O)c2ccccc2)c(NC(=O)CCl)s1,-152.2,2.7,44.7*,19.3,-5.5,3.6
O=C(CCCNC(=O)c1ccc(Cl)cc1)Nc1ccc(Br)cc1,x,-3.0,3.9,11.8,-8.9,x
CC(C)(CO)NC(=O)C(Cc1ccccc1)N1C(=O)c2ccccc2C1=O (stereo not drawn),x,-1.9,-1.2,15.9,-14.9,x
O=C(Nc1ncccc1Cl)c1cc2ccccc2o1,x,-3.6,0.2,-12.7,-15.1,x
COc1ccc(CNC(=O)Cn2nc(C(F)(F)F)c3c2CCC3)cc1,-4.3,-0.2,-0.9,20.7,-2.1,x
COC(=O)Oc1ccc(/C=C/C(=O)OC(C)C)cc1OC(=O)OC,0.6,13.7,130.5*,13.7,6.9,61.0*
COc1cc(OC)c(NC(=O)CN(C)S(=O)(=O)c2ccc(-c3ccc(=O)[nH]n3)s2)cc1Cl,x,-3.8,-0.6,0.4,8.1,x
CCCCn1c(N)c(N(CC(C)C)C(=O)c2oc3c(Cl)cccc3c2C)c(=O)[nH]c1=O,x,0.8,-0.7,9.0,6.9,x
COc1cc2c(cc1NC(=O)COc1ccccc1OC)oc1ccccc12,46.0,5.7,3.5,5.8,-6.3,x
CCCCCCCCOc1ccc(C2OC34CCCCC3C(C#N)(C#N)C2(C#N)C(=N)O4)cc1 (stereo not drawn),-46.2,-1.9,45.0*,10.4,9.9,28.6
COc1ccccc1-c1cc(C(F)(F)F)nc(S(=O)(=O)CCCC(=O)O)n1,-33.5,-3.7,-1.6,6.8,-2.9,x
Cc1ccnc(Nc2nc(-c3ccc(O)c(O)c3)cs2)c1,x,-0.3,75.9*,1.4,1.9,181.3*
